Entries after “also recorded” stand apart in the source; their conditions may differ.
Columns and labels:
PANC-1 cells = experiment: Wound healing; assay type: cell-based, human; conditions: for Scratch gap closure: PANC-1 cells, 37 °C, 5% CO2; for PANC-1 cell migration in wound healing assay (in words): 0.5 and 1 μM
How it was run: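 PANC-1 cells in DMEM with 10% heat-inactivated FBS and 30 μg/mL gentamicin were seeded at about 1 × 10⁵ cells per well in 6-well plates and grown to 70–80% confluency. Each well was scratched with a sterile pipette tip, then medium and detached cells were removed. Duplicate wells received 0.5 or 1 μM test compound or control (final DMSO ≤0.2%). Closure was imaged by automated microscopy (4X) for 48 h.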

[1] = system: purified bovine brain tubulin; experiment: Inhibition of tubulin polymerization; assay type: biochemical; conditions: oxetane analogues compared with their ketone counterparts
How it was run: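 Bovine brain tubulin at 1 mg/mL (10 μM) in 0.8 M monosodium glutamate (pH 6.6) with 4% (v/v) DMSO and varied test compound concentrations, preincubated 15 min at 30 °C without GTP. The mix was chilled to 0 °C, then GTP added (0.1 mM final), and warmed to 30 °C over about 30 s.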

Row | SMILES | Scratch gap closure (PANC-1 cells; 0.5 μM compound) | Scratch gap closure (PANC-1 cells; 1 μM compound) | PANC-1 cell migration in wound healing assay (in words) (PANC-1 cells) | Inhibition of tubulin polymerization (in words) [1]
1 | COc1cc(C2(c3c(-c4ccccc4)[nH]c4cc(Br)ccc34)COC2)cc(OC)c1OC [Compound 5c, 6-Bromo-2-phenyl-3-(3-(3,4,5-trimethoxyphenyl)oxetan-3-yl)-1H-indole] | gap is not completely closed after 40 h | gap remains open after 40 h | inhibited PANC-1 cell migration | at most weakly active as inhibitors of tubulin polymerization; also recorded: no significant tubulin assembly inhibition activity
2 | COc1cc(C2(c3c(-c4ccccc4)[nH]c4c(OC)cccc34)COC2)cc(OC)c1OC [Compound 5h, 7-Methoxy-2-phenyl-3-(3-(3,4,5-trimethoxyphenyl)oxetan-3-yl)-1H-indole] | gap is not closed after 48 h | gap remains open after 48 h | inhibited PANC-1 cell migration | at most weakly active as inhibitors of tubulin polymerization; also recorded: no significant tubulin assembly inhibition activity
3 | COc1cc(C2(c3c(-c4ccccc4)[nH]c4cc(Cl)ccc34)COC2)cc(OC)c1OC [Compound 5k, 6-Chloro-2-phenyl-3-(3-(3,4,5-trimethoxyphenyl)oxetan-3-yl)-1H-indole] | – | – | – | at most weakly active as inhibitors of tubulin polymerization; also recorded: no significant tubulin assembly inhibition activity
4 | COc1ccc2[nH]c(-c3ccccc3)c(C3(c4cc(OC)c(OC)c(OC)c4)COC3)c2c1 [Compound 5l, 5-Methoxy-2-phenyl-3-(3-(3,4,5-trimethoxyphenyl)oxetan-3-yl)-1H-indole] | – | – | – | at most weakly active as inhibitors of tubulin polymerization; also recorded: no significant tubulin assembly inhibition activity
5 | COc1ccc2c(C3(c4cc(OC)c(OC)c(OC)c4)COC3)c(-c3ccc(OC)c(O)c3)[nH]c2c1 [Compound 5m, 2-Methoxy-5-(6-methoxy-3-(3-(3,4,5-trimethoxyphenyl)oxetan-3-yl)-1H-indol-2-yl)phenol] | – | – | – | at most weakly active as inhibitors of tubulin polymerization; also recorded: no significant tubulin assembly inhibition activity

Reference: paper PMC10848874 (Bioorganic & medicinal chemistry, 2023)
